ChEMBL document CHEMBL1128736, “Synthesis and anti-HIV activity of [AZT]-[TSAO-T] and [AZT]-[HEPT] dimers as potential multifunctional inhibitors of HIV-1 reverse transcriptase” (J Med Chem, 1995)

How the values were obtained:
Format in all cases: functional, organism-based
[1] = test system: Human immunodeficiency virus 1; assay: Inhibitory effect against HIV-1 replication in CEM cells.; details: Human immunodeficiency virus 1, CCRF-CEM
Procedure, shortened: (§1)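 CEM cells (4×10^5/mL; wild-type CEM/0 or thymidine kinase-deficient CEM/TK⁻) infected with HIV-1 or HIV-2 (ROD) at ~100 CCID50/mL, then mixed 1:1 with serial compound dilutions. After 4 days, virus-induced giant cell formation was scored microscopically. EC50 is the concentration inhibiting virus-induced cytopathicity by 50%.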

[2] = test system: Human immunodeficiency virus 2; assay: Inhibitory effect against HIV-2 replication in CEM /TK-(thymidine kinase deficient) cells.; details: Human immunodeficiency virus 2, CCRF-CEM; procedure, shortened: as §1
[3] = test system: Human immunodeficiency virus 2; assay: Inhibitory effect against HIV-2 replication in CEM cells.; details: Human immunodeficiency virus 2, CCRF-CEM; procedure, shortened: as §1

| SMILES | EC50 [1] | EC50 [2] | EC50 [3] |
| --- | --- | --- | --- |
| Cc1cn([C@@H]2O[C@H](CO[Si](C)(C)C(C)(C)C)C3(OS(=O)(=O)C=C3N)[C@H]2O[Si](C)(C)C(C)(C)C)c(=O)[nH]c1=O (stereo partly drawn) | 0.05 µM | > 6 µM | > 6 µM |
| Cc1cn(C2CC(N=[N+]=[N-])C(CO)O2)c(=O)n(CCCBr)c1=O (stereo not drawn) | > 50 µM |  | > 50 µM |
| Cc1cn(C2CC(N=[N+]=[N-])C(CO)O2)c(=O)n(CCCCCCCCCBr)c1=O (stereo not drawn) | > 8 µM | > 8 µM | > 8 µM |
| Cc1cn([C@@H]2O[C@H](CO[Si](C)(C)C(C)(C)C)[C@@]3(OS(=O)(=O)C=C3N)[C@H]2O[Si](C)(C)C(C)(C)C)c(=O)n(CCCn2c(=O)c(C)cn([C@H]3C[C@H](O)[C@@H](CO)O3)c2=O)c1=O | 0.06 µM | > 4 µM | > 4 µM |
| Cc1cn([C@@H]2O[C@H](CO[Si](C)(C)C(C)(C)C)[C@@]3(OS(=O)(=O)C=C3N)[C@H]2O[Si](C)(C)C(C)(C)C)c(=O)n(CCCCCCn2c(=O)c(C)cn([C@H]3C[C@H](O)[C@@H](CO)O3)c2=O)c1=O | 0.55 µM |  | > 4 µM |
| Cc1cn([C@@H]2O[C@H](CO[Si](C)(C)C(C)(C)C)[C@@]3(OS(=O)(=O)C=C3N)[C@H]2O[Si](C)(C)C(C)(C)C)c(=O)n(CCCCCCCn2c(=O)c(C)cn([C@H]3C[C@H](N=[N+]=[N-])[C@@H](CO)O3)c2=O)c1=O | 1.58 µM |  | > 100 µM |
| Cc1cn([C@@H]2O[C@H](CO[Si](C)(C)C(C)(C)C)[C@@]3(OS(=O)(=O)C=C3N)[C@H]2O[Si](C)(C)C(C)(C)C)c(=O)n(CCCCCCn2c(=O)c(C)cn([C@H]3C[C@H](N=[N+]=[N-])[C@@H](CO)O3)c2=O)c1=O | 0.21 µM | > 100 µM | > 100 µM |
| Cc1cn([C@@H]2O[C@H](CO[Si](C)(C)C(C)(C)C)[C@@]3(OS(=O)(=O)C=C3N)[C@H]2O[Si](C)(C)C(C)(C)C)c(=O)n(CCCCCn2c(=O)c(C)cn([C@H]3C[C@H](N=[N+]=[N-])[C@@H](CO)O3)c2=O)c1=O | 0.22 µM | > 100 µM | > 100 µM |
| Cc1cn([C@@H]2O[C@H](CO[Si](C)(C)C(C)(C)C)[C@@]3(OS(=O)(=O)C=C3N)[C@H]2O[Si](C)(C)C(C)(C)C)c(=O)n(CCCCCCBr)c1=O | 0.47 µM |  | > 25 µM |
| Cc1cn([C@@H]2O[C@H](CO[Si](C)(C)C(C)(C)C)[C@@]3(OS(=O)(=O)C=C3N)[C@H]2O[Si](C)(C)C(C)(C)C)c(=O)n(CCCBr)c1=O | 0.11 µM |  | > 100 µM |
| Cc1cn([C@H]2C[C@H](O)[C@@H](CO)O2)c(=O)n(CCCCCCCn2c(=O)c(C)c(Sc3ccccc3)n(COCCO)c2=O)c1=O | > 30 µM |  | > 30 µM |
| Cc1cn([C@H]2C[C@H](O)[C@@H](CO)O2)c(=O)n(CCCCCCn2c(=O)c(C)c(Sc3ccccc3)n(COCCO)c2=O)c1=O | 79 µM |  | > 30 µM |
| Cc1cn([C@@H]2O[C@H](CO[Si](C)(C)C(C)(C)C)[C@@]3(OS(=O)(=O)C=C3N)[C@H]2O[Si](C)(C)C(C)(C)C)c(=O)n(CCCCn2c(=O)c(C)cn([C@H]3C[C@H](N=[N+]=[N-])[C@@H](CO)O3)c2=O)c1=O | 0.2 µM | > 100 µM | > 100 µM |
| Cc1cn([C@@H]2O[C@H](CO[Si](C)(C)C(C)(C)C)[C@@]3(OS(=O)(=O)C=C3N)[C@H]2O[Si](C)(C)C(C)(C)C)c(=O)n(CCCn2c(=O)c(C)cn([C@H]3C[C@H](N=[N+]=[N-])[C@@H](CO)O3)c2=O)c1=O | 0.1 µM | > 100 µM | > 100 µM |
| Cc1cn([C@@H]2O[C@H](CO[Si](C)(C)C(C)(C)C)[C@@]3(OS(=O)(=O)C=C3N)[C@H]2O[Si](C)(C)C(C)(C)C)c(=O)n(CCCCCCCCCn2c(=O)c(C)cn([C@H]3C[C@H](N=[N+]=[N-])[C@@H](CO)O3)c2=O)c1=O | 15.3 µM | > 100 µM | > 100 µM |
| Cc1cn([C@@H]2O[C@H](CO[Si](C)(C)C(C)(C)C)[C@@]3(OS(=O)(=O)C=C3N)[C@H]2O[Si](C)(C)C(C)(C)C)c(=O)n(CCCCCCCn2c(=O)c(C)cn([C@H]3C[C@H](O)[C@@H](CO)O3)c2=O)c1=O | 0.22 µM |  | > 4 µM |

| SMILES | EC50 [1] | EC50 [2] | EC50 [3] |
| --- | --- | --- | --- |
| Cc1cn([C@@H]2O[C@H](CO[Si](C)(C)C(C)(C)C)[C@@]3(OS(=O)(=O)C=C3N)[C@H]2O[Si](C)(C)C(C)(C)C)c(=O)n(CCCCCCCCn2c(=O)c(C)cn([C@H]3C[C@H](N=[N+]=[N-])[C@@H](CO)O3)c2=O)c1=O | 1.56 µM |  | > 100 µM |
| Cc1cn([C@H]2C[C@H](O)[C@@H](CO)O2)c(=O)n(CCCCCCCBr)c1=O | > 10 µM | > 10 µM | > 10 µM |
| Cc1cn([C@@H]2O[C@H](CO[Si](C)(C)C(C)(C)C)[C@@]3(OS(=O)(=O)C=C3N)[C@H]2O[Si](C)(C)C(C)(C)C)c(=O)n(CCCCCCCCCBr)c1=O | > 1 µM | > 1 µM | > 1 µM |
| Cc1cn([C@@H]2O[C@H](CO[Si](C)(C)C(C)(C)C)[C@@]3(OS(=O)(=O)C=C3N)[C@H]2O[Si](C)(C)C(C)(C)C)c(=O)n(CCCCCCCCBr)c1=O | > 1 µM | > 1 µM | > 1 µM |
| Cc1cn([C@@H]2O[C@H](CO[Si](C)(C)C(C)(C)C)[C@@]3(OS(=O)(=O)C=C3N)[C@H]2O[Si](C)(C)C(C)(C)C)c(=O)n(CCCCCCCBr)c1=O | 0.79 µM | > 5 µM | > 1 µM |
| Cc1cn(C2CC(N=[N+]=[N-])C(CO)O2)c(=O)n(CCCCCCn2c(=O)c(C)c(Sc3ccccc3)n(COCCO)c2=O)c1=O (stereo not drawn) | > 5 µM | > 5 µM | > 5 µM |
| Cc1cn(C2CC(N=[N+]=[N-])C(CO)O2)c(=O)n(CCCCCBr)c1=O (stereo not drawn) | > 50 µM | > 10 µM | > 50 µM |
| Cc1cn(C2CC(N=[N+]=[N-])C(CO)O2)c(=O)n(CCCCCCBr)c1=O (stereo not drawn) |  | > 45 µM |  |
| Cc1cn(C2CC(N=[N+]=[N-])C(CO)O2)c(=O)n(CCCCCCCn2c(=O)c(C)c(Sc3ccccc3)n(COCCO)c2=O)c1=O (stereo not drawn) | > 5 µM |  | > 5 µM |
| Cc1c(Sc2ccccc2)n(COCCO)c(=O)n(CCCCCCCBr)c1=O | > 8 µM | > 8 µM | > 8 µM |
| Cc1cn(C2CC(N=[N+]=[N-])C(CO)O2)c(=O)n(CCCCCCCCBr)c1=O (stereo not drawn) | > 8 µM | > 8 µM | > 8 µM |
| Cc1c(Sc2ccccc2)n(COCCO)c(=O)n(CCCCCCBr)c1=O |  | > 8 µM |  |
| Cc1cn([C@H]2C[C@H](O)[C@@H](CO)O2)c(=O)[nH]c1=O [DOXRIBTIMINE] | > 40 µM | > 40 µM | > 40 µM |
| Cc1c(Sc2ccccc2)n(COCCO)c(=O)[nH]c1=O [HEPT] |  | > 100 µM | > 100 µM |
| Cc1cn([C@H]2C[C@H](N=[N+]=[N-])[C@@H](CO)O2)c(=O)[nH]c1=O [ZIDOVUDINE] | 0.011 µM | > 35 µM | 0.011 µM |
